VLA-4 inh: inhibition in a human VLA-4 binding assay; P13612; VLA-4 expressing cells, ligand binding flow cytometry; inhibition, % (about 7 µM as worked out from the volumes in the protocol); 330,000 tested, 0.2% active; AID 2557; in the data active means inhibition above about 50%
MT1-MMP act inh: MT1-MMP (human) activation inhibition. P50281. 360,000 tested, 0.061% active. AID 651647. GFP/RFP ratio change, % at 20 µM. HT1080 RFP-PRO-GFP cells, GFP/RFP ratio fluorescence, overnight; percent of plate control window, DMSO zero;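 active means GFP/RFP ratio change of at least 30% with cell ATP level not reduced by more than half and red fluorescence within 50% of control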
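Test system: HT1080 cells expressing an RFP-PRO-GFP fluorescent reporter construct / Compound dosing: single-point 20 µM compound, 1% DMSO / Schedule: cells overnight before dosing, compound overnight, 37 °C, 5% CO2 / Evaluation: GFP/RFP fluorescence ratio / Control set: DMSO and RFP-L50D-GFP cell wells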
Granule exo inh: blocks lytic granule exocytosis; TALL-104 LAMP-1 surface exposure, flow cytometry; cells stimulated with thapsigargin and PMA; inhibition, % at 10 µM; 360,000 tested, 0.66% active;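 active means inhibition above about 55%, limit read from the data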
ABCB6 inh 2: human ABCB6 transporter inhibition; fluorescence ratio to DMSO, % at 10 µM; AID 602162; 360,000 tested, 0.19% active; K562-ABCB6 porphyrin accumulation, flow cytometry, 1 h; hits give low values; Q9NP58;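 active means fluorescence ratio to DMSO below 75%, the collection mean minus 3 SD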;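 further: signal is porphyrin accumulated inside mitochondria; lower ratio means ABCB6 inhibition with less porphyrin fluorescence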
FGF22 binding: FGF22 (human) thermal shift binding; recombinant FGF22 thermal shift, SYPRO orange fluorescence; percent of sucrose octasulfate shift, DMSO zero; activity (Tm shift, normalised), % at 9.99 µM; 340,000 tested, 1.5% active; AID 651658;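 active means mean Tm shift, scaled 0 neutral to 100 positive control, at about 1.3% or above, every replicate too, limit read from the data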
Target sequence (Q9HCT0 whole entry, looked up): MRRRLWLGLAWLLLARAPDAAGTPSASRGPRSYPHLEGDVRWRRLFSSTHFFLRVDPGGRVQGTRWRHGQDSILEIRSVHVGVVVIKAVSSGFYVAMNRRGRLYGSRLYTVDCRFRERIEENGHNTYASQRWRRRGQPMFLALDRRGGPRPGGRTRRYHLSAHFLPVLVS
DAGLB inh: blocks human DAGLB lipase activity | Q8NCG7 | HEK293T DAGLB membrane lysate, EnzChek fluorogenic substrate | inhibition, % at 5.17 µM | 340,000 tested, 0.059% active; in the data active means inhibition above about 34%
Large screens that a line does not name were inactive. An excerpt weighted towards active compounds, which were near 2% of everything screened.

Cc1ccc(S(=O)(=O)NCC[C@@H]2CC[C@H](NC(=O)CCN3CCCCC3)[C@@H](CO)O2)cc1	none (no result: VLA-4 inh, MT1-MMP act inh, Granule exo inh, ABCB6 inh 2, DAGLB inh)
O=C(Nc1cc(Cl)cc(Cl)c1)N[C@@H]1CC[C@H](CCNS(=O)(=O)c2cccc(F)c2)O[C@@H]1CO	none (no result: VLA-4 inh, MT1-MMP act inh, Granule exo inh, ABCB6 inh 2, DAGLB inh)
CCCCN1C(=O)C(CC(=O)NCc2ccco2)CC(C(=O)N(C)C)=C1C (centres undefined)	none (no result: VLA-4 inh)
O=C(O)c1cccc(Nc2nc(C(F)(F)F)nc3ccccc23)c1	FGF22 binding 2.0
O=C(C[C@H]1CC[C@@H](NS(=O)(=O)c2ccccc2)[C@H](CO)O1)NCc1ccncn1	none (no result: VLA-4 inh, MT1-MMP act inh, Granule exo inh, ABCB6 inh 2, DAGLB inh)
C/C=C(/C)C(=O)OC1c2c(ccc3ccc(=O)oc23)OC(C)(C)C1OC(C)=O (centres undefined)	none (no result: FGF22 binding)
C/C=C/c1cnc2c(c1)C(=O)N([C@@H](C)CO)C[C@H](C)[C@@H](CN(C)Cc1ccccc1)O2	none (no result: VLA-4 inh, MT1-MMP act inh, Granule exo inh, ABCB6 inh 2, DAGLB inh)
Cn1c(SCCN2CCCCC2)nnc1-c1ccccc1Br	none (no result: FGF22 binding)
O=C(COc1cccc2c1CCN(Cc1ccccc1)C2=O)N1CCCCC1	FGF22 binding 43.3
Cc1ccc(S(=O)(=O)NC(C)(C)CN2CCC(Cc3ccccc3)CC2)cc1	FGF22 binding 44 (no result: VLA-4 inh)
O=C(Cc1ccccc1)N1C[C@@H]2[C@H](c3ccccc31)[C@H](CO)N2C(=O)Cc1ccccc1	none (no result: VLA-4 inh, MT1-MMP act inh, Granule exo inh, ABCB6 inh 2, DAGLB inh)
Cc1cc(CN(C)C(=O)CC2C(=O)NCCN2CC(c2ccccc2)c2ccccc2)on1 (centres undefined)	none (no result: MT1-MMP act inh)
S=C(Nc1ccc(Oc2ccccc2)cc1)N1CCN(c2ccccn2)CC1	FGF22 binding 43
C[C@@H]1CCCCO[C@@H](CN(C)C(=O)CCCN(C)C)[C@H](C)CN([C@@H](C)CO)C(=O)c2cc(NS(=O)(=O)c3cccs3)ccc2O1	FGF22 binding 1.3 (no result: VLA-4 inh, MT1-MMP act inh, Granule exo inh, ABCB6 inh 2, DAGLB inh)
NC(=S)N=Nc1c(O)n(CCCl)c2ccc(Br)cc12	Granule exo inh 78.0
O=C(c1cn[nH]c1)N1CCc2c([nH]c3ccccc23)C1c1c(F)cccc1Cl (centres undefined)	FGF22 binding 44
Cc1ccc(-c2csc(NC(=O)CCCc3cccs3)n2)cc1	none (no result: FGF22 binding)
C[C@H]1CN([C@@H](C)CO)C(=O)c2cc(NC(=O)Nc3ccc4c(c3)OCO4)ccc2O[C@H]1CN(C)Cc1ccccc1	none (no result: VLA-4 inh, MT1-MMP act inh, Granule exo inh, ABCB6 inh 2, DAGLB inh)
CC(C)c1nc(SCC(=O)c2ccc(F)cc2)c2ccccc2n1	FGF22 binding 43
O=C(CN1CCCCCC1)N1c2ccccc2C=Cc2ccccc21	none (no result: FGF22 binding)
Cc1cc[n+](CC(=O)c2ccc3c(c2)OCCO3)cc1	FGF22 binding 44
Cc1cccc(Nc2nnc(SCC(=O)NC(=O)Nc3ccc4c(c3)OCCO4)s2)c1	none
CC(=O)c1ccc(N2CCN(S(=O)(=O)c3cccc4nsnc34)CC2)cc1	FGF22 binding 43
Cc1ccc(S(=O)(=O)Nc2ccc3c(c2)C(=O)N([C@H](C)CO)C[C@H](C)[C@H](CN(C)C(=O)Nc2ccc(C(F)(F)F)cc2)OCCCC[C@@H](C)O3)cc1	none (no result: VLA-4 inh, MT1-MMP act inh, Granule exo inh, ABCB6 inh 2, DAGLB inh)
C=Cc1ccc(CN2CCCN(Cc3ccc(F)cc3)S2(=O)=O)cc1	none
O=C(OCC(=O)N1CCc2ccccc21)c1nc(Cl)ccc1Cl	FGF22 binding 44
CCN(CC)CCN1C(=O)C(=O)/C(=C(/O)c2ccc(S(=O)(=O)N3CCOCC3)cc2)C1c1ccc(C)cc1 (centres undefined)	FGF22 binding 44
Cc1c(C)n2c(SCC(=O)Nc3ccc4c(c3)OCCO4)nnc2[nH]c1=O	FGF22 binding 44
COc1ccc(/C=C2\SC(=O)N(CCC(=O)Nc3ccccc3)C2=O)cc1OC	none (no result: FGF22 binding)
C=CC[n+]1ccc(/C=C2\C=Cc3cc(C)ccc3N2CC)c2ccccc21	MT1-MMP act inh 60.7 (no result: VLA-4 inh, FGF22 binding)
CCC(=O)Oc1ccc(C(=O)Nc2cccc(C(=O)NCC(C)C)c2)cc1	FGF22 binding 43.2
CN(Cc1nc(-c2cnccn2)no1)CC1(c2ccccc2)CC1(C)C (centres undefined)	none
Cc1c(Cl)cnc(NC(=O)COC(=O)c2cccs2)c1Cl	none
CC[C@@H]1C=C(C(=O)O)[C@H](c2ccc3c(c2)OCO3)N1S(=O)(=O)c1ccc(C)cc1	none
COc1ccc(NC(=O)c2ccc(NC(=O)CN3CCN(c4ccc(O)cc4)CC3)cc2)cc1	none (no result: VLA-4 inh)
CC(=O)CCC(=O)OCC(=O)Nc1ccc(SC(F)F)cc1	FGF22 binding 43
